Test results published in ChEMBL document CHEMBL2157864, “Microwave-assisted synthesis of hydroxyphenyl nitrones with protective action against oxidative stress” (Eur J Med Chem, 2012).
The source made the active and inactive calls. No cut-off for these calls is given here.

What was measured:
[1] = Permeability of the compound after 4 hrs by PAMPA assay; assay type: ADME; conditions: read-out: permeability
SH-SY5Y [2] = assay: Neuroprotective activity against 6OHDA-induced toxicity in human SH-SY5Y cells assessed as cell viability at 10 uM after 24 hrs by MTT assay (reference value: 75%); assay type: functional; conditions: read-out: Activity
[3] = Antioxidant activity against peroxynitrite assessed as inhibition of RNAse nitration by Western blot analysis; assay type: functional
Summary of the method: (§1)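 RNase A or cytochrome c (5 μM) treated with authentic ONOO⁻ (200 μM) in presence of compound; 12% SDS-PAGE and western blot probed with anti-3-nitrotyrosine antibody.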

SH-SY5Y [4] = assay: Cytotoxicity against human SH-SY5Y cells at 10 to 100 uM after 24 hrs by MTT assay; assay type: cell-based
Summary of the method: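 SH-SY5Y human neuroblastoma cells exposed to compound (10–100 μM) for 24 h; viability by MTT assay.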

[5] = Antioxidant activity against peroxynitrite assessed as inhibition of cytochrome c nitration by Western blot analysis; assay type: functional; summary of the method: as §1
[6] = Antioxidant activity against peroxynitrite assessed as inhibition of alpha-synuclein nitration at 50 uM by Western blot analysis; assay type: functional
Summary of the method: (§2)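 α-Synuclein (5 μM) exposed to authentic ONOO⁻ (200 μM) with compound (50 μM) or 1% DMSO; 12% SDS-PAGE, western blot with anti-αS and anti-3-nitrotyrosine antibodies; densitometry of anti-nitrotyrosine blots used for dose-response. Reverse-addition ONOO⁻ control included.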

[7] = Antioxidant activity against peroxynitrite assessed as inhibition of alpha-synuclein aggregate formation at 50 uM by Western blot analysis; assay type: functional; summary of the method: as §2
[8] = Antioxidant activity against peroxyl radical production assessed as trolox equivalent by ORAC assay; assay type: functional
Summary of the method: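 Oxygen radical absorbance capacity assay, fluorescein as fluorescent probe, peroxyl radical scavenging; expressed as μmol Trolox equivalents per μmol compound, mean of n = 3 ± SD.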

Astrocyte = assay: Antiinflammatory activity in rat primary astrocytes assessed as inhibition of LPS-induced nitrite production at 10 uM incubated for 1 hr prior to LPS-challenge measured after 24 hrs by Greiss method; assay type: functional, cell-based
Summary of the method: (§3)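 Rat primary glial cultures (microglia or astrocytes) pre-incubated 1 h with compound, then 24 h with LPS (10 μg/mL); nitrite in culture medium measured by Griess reaction. Means ± SD of three experiments.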

Microglia = assay: Antiinflammatory activity in rat primary microglia cells assessed as inhibition of LPS-induced nitrite production at 10 uM incubated for 1 hr prior to LPS-challenge measured after 24 hrs by Greiss method; assay type: functional; summary of the method: as §3
[9] = Cytotoxicity against rat primary microglia cells at 10 uM after 24 hrs by MTT assay; assay type: cell-based
Summary of the method: (§4)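 Rat primary astrocyte or microglia cultures exposed 24 h to compound (10 μM); cytotoxicity assessed in vitro.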

SH-SY5Y [10] = assay: Neuroprotective activity against SIN1-induced toxicity in human SH-SY5Y cells at 50 to 500 uM after 24 hrs by MTT assay; assay type: functional, cell-based
Summary of the method: (§5)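 SH-SY5Y cells pre-incubated 1 h with compound, then challenged with SIN-1 (0.5 mM; ONOO⁻ generation about 9 μM per minute by DHR method) or vehicle; viability by MTT assay. Mean ± SD, three independent experiments.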

[11] = Cytotoxicity against rat primary astrocytes at 10 uM after 24 hrs by MTT assay; assay type: cell-based; conditions: astrocyte; summary of the method: as §4
[12] = Antioxidant activity against OH radical production by Western blot analysis; assay type: functional
[13] = Antioxidant activity against NO2 radical assessed as mono nitreated derivative formation at 50 uM by mass spectroscopic analysis; assay type: functional
Summary of the method: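 Compound (50 μM) preincubated with excess NaNO₂ (4 mM), converting •OH to •NO₂, then 500 μM ONOO⁻ in 50 mM potassium phosphate, pH 7.4; products analysed by chromatography with mass spectrometry, tracking nitrated-product peak.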

[14] = Antioxidant activity against NO2 radical production by Western blot analysis; assay type: functional
[15] = Antioxidant activity against CO3 radical production by Western blot analysis; assay type: functional
[16] = Antioxidant activity against peroxynitrite radical at 50 uM by mass spectroscopic analysis; assay type: functional
Summary of the method: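 Compound (50 μM) reacted with 500 μM ONOO⁻ in 50 mM potassium phosphate, pH 7.4, without NaNO₂; reaction products resolved chromatographically and characterised by mass spectrometry.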

SH-SY5Y [17] = assay: Neuroprotective activity against SIN1-induced toxicity in human SH-SY5Y cells assessed as cell viability at 100 uM after 24 hrs by MTT assay relative to control; assay type: functional; conditions: read-out: Activity; summary of the method: as §5
[18] = Antioxidant activity against peroxynitrite assessed as inhibition of alpha-synuclein nitration by Western blot analysis; assay type: functional; summary of the method: as §2
SH-SY5Y [19] = assay: Neuroprotective activity against SIN1-induced toxicity in human SH-SY5Y cells after 24 hrs by MTT assay; assay type: functional, cell-based; summary of the method: as §5
SH-SY5Y [20] = assay: Neuroprotective activity against SIN1-induced toxicity in human SH-SY5Y cells assessed as cell viability at 500 uM after 24 hrs by MTT assay relative to control; assay type: functional; conditions: read-out: Activity; summary of the method: as §5

CN1C(C(=O)Nc2ccccn2)=C(O)c2ccccc2S1(=O)=O [PIROXICAM]
Papp at 4 h [1]: 16 nm/s

CCn1cc(C(=O)O)c(=O)c2cc(F)c(N3CCNCC3)nc21 [ENOXACIN]
Papp at 4 h [1]: 17 nm/s

CC(C)(C)c1cc(/C=[N+](\[O-])C(C)(C)C)cc(C(C)(C)C)c1O
Papp at 4 h [1]: 102 nm/s
viability at 10 µM (SH-SY5Y [2]): 100%
inhibition [3]: Active
Activity (SH-SY5Y [4]): Non-toxic
inhibition [5]: Active
inhibition [6]: Active
inhibition [7]: Active
Activity [8]: 2 equiv
inhibition (Astrocyte): Active
inhibition (Microglia): Active
Activity [9]: Non-toxic
Activity (SH-SY5Y [10]): inactive
Activity [11]: Non-toxic

CC(C)(C)/[N+]([O-])=C/c1ccc(O)cc1
Papp at 4 h [1]: 2 nm/s
Activity [12]: Active
Activity [13]: Active
viability at 10 µM (SH-SY5Y [2]): 100%
inhibition [3]: Active
Activity [14]: Active
Activity (SH-SY5Y [4]): Non-toxic
inhibition [5]: Active
Activity [15]: Active
inhibition [6]: Active
inhibition [7]: Active
Activity [16]: Active
Activity [8]: 3.2 equiv
viability at 100 µM (SH-SY5Y [17]): 91%
inhibition (Astrocyte): Active
inhibition (Microglia): Active
inhibition [18]: Dose-dependent effect
Activity [9]: Non-toxic
Activity (SH-SY5Y [19]): Dose-dependent effect
Activity [11]: Non-toxic
viability at 500 µM (SH-SY5Y [20]): 100%

CNCCCN1c2ccccc2CCc2ccccc21 [DESIPRAMINE]
Papp at 4 h [1]: 144 nm/s

CC(C)(C)/[N+]([O-])=C/c1ccccc1O
Papp at 4 h [1]: 375 nm/s
viability at 10 µM (SH-SY5Y [2]): 100%
Activity (SH-SY5Y [4]): Non-toxic
Activity [8]: 2.6 equiv
inhibition (Astrocyte): Active
inhibition (Microglia): Active
Activity [9]: Non-toxic
Activity (SH-SY5Y [10]): inactive
Activity [11]: Non-toxic

CC(C)(C)/[N+]([O-])=C/c1ccccc1
Activity [8]: 0.014 equiv
